Experimental data as given in ChEMBL document CHEMBL1142276, “Synthesis, cannabinoid receptor affinity, and molecular modeling studies of substituted 1-aryl-5-(1H-pyrrol-1-yl)-1H-pyrazole-3-carboxamides” (J Med Chem, 2008).
pEC50, pIC50, pKi: −log10 of the molar value. Active and inactive are the calls of the source. The rule behind the calls is not given here.

Assays:
Homo sapiens = species on record: Homo sapiens; assay: Ratio of Ki for human recombinant CB2 receptor to human recombinant CB1 receptor
Cannabinoid receptor 2 = Cannabinoid receptor 2 (Homo sapiens, UniProt P34972); assay: Displacement of [3H]CP-55940 from human recombinant CB2 receptor expressed in HEK cells; format: cell-based, HEK293; conditions: for pIC50: read-out: IC50
Cannabinoid receptor 2, sequence (P34972 whole entry): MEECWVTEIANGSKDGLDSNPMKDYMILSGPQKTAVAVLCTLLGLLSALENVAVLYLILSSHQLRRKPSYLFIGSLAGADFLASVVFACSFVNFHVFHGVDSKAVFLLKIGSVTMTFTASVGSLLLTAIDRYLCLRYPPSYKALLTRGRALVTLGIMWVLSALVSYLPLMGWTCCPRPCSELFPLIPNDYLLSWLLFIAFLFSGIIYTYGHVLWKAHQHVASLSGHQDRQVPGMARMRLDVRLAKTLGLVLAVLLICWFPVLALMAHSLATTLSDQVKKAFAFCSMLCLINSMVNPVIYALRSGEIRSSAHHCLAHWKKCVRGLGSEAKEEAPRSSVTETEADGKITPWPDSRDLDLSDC
Procedure, shortened: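 Membranes came from HEK cells transfected with human CB2. IC50 values were converted to Ki by Cheng-Prusoff. Values are means of at least three experiments, each in duplicate.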

Cannabinoid receptor 1 [1] = molecular target: Cannabinoid receptor 1 (Homo sapiens, UniProt P21554); assay: biochemical; format: cell-based, HEK293
Cannabinoid receptor 1 (Homo sapiens, UniProt P21554), sequence (P21554 whole entry): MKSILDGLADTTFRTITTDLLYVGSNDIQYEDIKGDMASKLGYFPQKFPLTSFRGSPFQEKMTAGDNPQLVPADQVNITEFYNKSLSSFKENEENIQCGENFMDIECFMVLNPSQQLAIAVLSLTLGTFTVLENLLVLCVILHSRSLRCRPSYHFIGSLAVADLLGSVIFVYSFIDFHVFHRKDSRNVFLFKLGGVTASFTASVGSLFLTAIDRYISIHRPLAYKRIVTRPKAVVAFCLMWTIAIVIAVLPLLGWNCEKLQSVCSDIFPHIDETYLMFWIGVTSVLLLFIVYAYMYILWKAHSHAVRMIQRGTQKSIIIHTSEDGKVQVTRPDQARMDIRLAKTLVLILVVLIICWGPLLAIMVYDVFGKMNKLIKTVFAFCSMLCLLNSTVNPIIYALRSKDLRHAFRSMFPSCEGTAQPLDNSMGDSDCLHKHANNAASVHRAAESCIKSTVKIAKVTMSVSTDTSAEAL

[2] = molecular target: Cannabinoid receptor 1 (Mus musculus) (UniProt P47746); assay: Antagonist activity at mouse CB1 receptor in mouse N18TG2 cells assessed as forskolin-induced cAMP formation in presence of WIN-55212-2; format: functional, cell-based
Cannabinoid receptor 1 (Mus musculus), sequence (P47746 whole entry): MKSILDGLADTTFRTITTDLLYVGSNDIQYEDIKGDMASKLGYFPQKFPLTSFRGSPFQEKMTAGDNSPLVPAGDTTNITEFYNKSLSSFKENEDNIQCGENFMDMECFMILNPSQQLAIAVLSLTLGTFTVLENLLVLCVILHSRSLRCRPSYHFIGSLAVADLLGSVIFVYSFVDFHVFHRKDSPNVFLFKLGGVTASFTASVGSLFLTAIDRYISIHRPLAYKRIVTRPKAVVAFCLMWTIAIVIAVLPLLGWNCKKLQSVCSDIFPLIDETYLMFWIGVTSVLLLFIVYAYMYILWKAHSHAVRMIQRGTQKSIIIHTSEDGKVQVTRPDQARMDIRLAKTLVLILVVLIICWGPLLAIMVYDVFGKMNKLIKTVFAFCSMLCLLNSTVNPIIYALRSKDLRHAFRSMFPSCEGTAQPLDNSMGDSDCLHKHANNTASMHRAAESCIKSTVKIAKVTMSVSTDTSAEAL
Procedure, shortened: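 Intact confluent N18TG2 cells were exposed to compound with or without the CB1 agonist WIN55,212-2 at 100 nM, in the presence and absence of 1 µM forskolin. Incubation was 10 min at 37 °C in serum-free DMEM with HEPES, BSA and IBMX, vehicle 0.1% methanol. cAMP in ethanol extracts was quantified by kit.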

[3] = molecular target: Cannabinoid receptor 1 (Mus musculus) (UniProt P47746); assay: Activity at mouse CB1 receptor in mouse N18TG2 cells assessed as inhibition of forskolin-induced cAMP formation at 200 to 300 nM; format: functional, cell-based
Procedure, shortened: (§1)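 Intact confluent mouse N18TG2 neuroblastoma cells were stimulated for 10 min at 37 °C with 1 µM forskolin in serum-free DMEM with 20 mM HEPES, 0.1 mg/mL BSA and 0.1 mM IBMX. Compounds were given at various concentrations, with vehicle 0.1% methanol. Cells were then extracted with ethanol and cAMP was measured by kit.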

Cannabinoid receptor 1 [4] = molecular target: Cannabinoid receptor 1 (Mus musculus, UniProt P47746); assay: Activity at mouse CB1 receptor in mouse N18TG2 cells assessed as forskolin-induced cAMP formation; format: functional, cell-based
Cannabinoid receptor 1 (Mus musculus, UniProt P47746), sequence (P47746 whole entry): as above
Procedure, shortened: as §1

| SMILES | Ratio Ki (Homo sapiens) | pKi (Cannabinoid receptor 2) | pIC50 (Cannabinoid receptor 2) | pIC50 (Cannabinoid receptor 1 [1]) | pKi (Cannabinoid receptor 1 [1]) | IC50 (Cannabinoid receptor 2; hek293) | Activity [2] | Activity [3] | pEC50 (Cannabinoid receptor 1 [4]) |
| --- | --- | --- | --- | --- | --- | --- | --- | --- | --- |
| Cc1c(C(=O)NC2CCCCC2)nn(-c2ccc(Cl)c(Cl)c2)c1-n1c(C)ccc1C | 0.093 | 8.89 | 8.77 | 7.60 | 7.85 |  |  |  |  |
| O=C(NC1CCCCC1)c1cc(-n2cccc2)n(-c2ccc(Cl)cc2)n1 | 6.25 | 5.76 | 5.65 | 6.30 | 6.55 |  |  |  |  |
| Cc1c(C(=O)NN2CCCCC2)nn(-c2ccc(F)cc2F)c1-n1c(C)ccc1C |  | < 5.40 | < 5.30 |  |  |  |  |  |  |
| Cc1c(C(=O)NN2CCCCC2)nn(-c2ccc(Cl)cc2)c1-n1cccc1 | 19.8 | 5.66 | 5.56 | 6.70 | 6.96 |  |  |  |  |
| Cc1c(C(=O)NCc2ccc(Cl)c(Cl)c2)nn(-c2c(Cl)cc(Cl)cc2Cl)c1-n1cccc1 |  | < 5.40 | < 5.30 |  |  |  |  |  |  |
| Cc1c(C(=O)NN2CCCCC2)nn(-c2ccccc2)c1-n1cccc1 |  | < 5.40 |  | < 5.30 | < 5.55 | Not Active |  |  |  |
| Cc1c(C(=O)NC2CCCCC2)nn(-c2ccc(F)cc2F)c1-n1c(C)ccc1C |  | 6.24 | 6.14 |  |  |  |  |  |  |
| Cc1c(C(=O)NCc2ccc(Cl)c(Cl)c2)nn(-c2ccc(Cl)cc2Cl)c1-n1cccc1 |  | 6.29 | 6.19 |  |  |  |  |  |  |
| Cc1c(C(=O)NCC2CCCCC2)nn(-c2ccc(Cl)cc2)c1-n1cccc1 | 3.55 | 6.41 | 6.30 | 6.70 | 6.96 |  |  |  |  |
| N#Cc1c(C(=O)NCc2ccc(Cl)c(Cl)c2)nn(-c2ccccc2)c1-n1cccc1 |  | < 5.40 | < 5.30 |  |  |  |  |  |  |
| N#Cc1c(C(=O)NN2CCCCC2)nn(-c2ccccc2)c1-n1cccc1 |  | < 5.40 |  | < 5.30 | < 5.55 |  |  |  |  |
| Cc1c(C(=O)NC2CCCCC2)nn(-c2ccc(Cl)c(Cl)c2)c1-n1cccc1 | 0.3 | 8.77 | 8.66 | 8.00 | 8.25 |  | Active | inactive | 9.00 |
| Cc1c(C(=O)NCc2ccc(Cl)c(Cl)c2)nn(-c2ccc(Cl)cc2Cl)c1-n1c(C)ccc1C | 141 | 5.40 | 5.30 | 7.30 | 7.55 |  |  | inactive | 7.60 |
| Cc1c(C(=O)NN2CCCCC2)nn(-c2c(Cl)cc(Cl)cc2Cl)c1-n1cccc1 | > 2.19 | < 5.40 | < 5.30 | 5.49 | 5.74 |  |  |  |  |
| Cc1c(C(=O)NN2CCCCC2)nn(-c2ccc(Cl)cc2Cl)c1-n1cccc1 | 0.94 | 5.76 | 6.70 | 5.48 | 5.73 |  |  |  |  |
| Cc1c(C(=O)NC2CCCCC2)nn(-c2c(Cl)cc(Cl)cc2Cl)c1-n1c(C)ccc1C |  | 6.41 | 6.30 |  |  |  |  |  |  |
| Cc1nn(-c2ccc(Cl)cc2)c(-n2cccc2)c1C(=O)NN1CCCCC1 |  | < 5.40 |  | < 5.30 | < 5.55 |  |  |  |  |

| SMILES | Ratio Ki (Homo sapiens) | pKi (Cannabinoid receptor 2) | pIC50 (Cannabinoid receptor 2) | pIC50 (Cannabinoid receptor 1 [1]) | pKi (Cannabinoid receptor 1 [1]) | IC50 (Cannabinoid receptor 2; hek293) | Activity [2] | Activity [3] | pEC50 (Cannabinoid receptor 1 [4]) |
| --- | --- | --- | --- | --- | --- | --- | --- | --- | --- |
| Cc1c(C(=O)NCc2ccc(Cl)c(Cl)c2)nn(-c2ccc(Cl)c(Cl)c2)c1-n1c(C)ccc1C | 4.89 | 5.86 | 5.76 | 6.30 | 6.55 |  |  |  |  |
| Cc1c(C(=O)NCc2ccc(Cl)c(Cl)c2)nn(-c2ccc(F)cc2F)c1-n1cccc1 |  | 6.41 | 6.30 |  |  |  |  |  |  |
| O=C(NN1CCCCC1)c1cc(-n2cccc2)n(-c2ccccc2)n1 |  | < 5.40 |  | < 5.30 | < 5.55 |  |  |  |  |
| Cc1c(C(=O)NN2CCOCC2)nn(-c2ccc(F)cc2F)c1-n1cccc1 |  | < 5.40 | < 5.30 | < 5.30 | < 5.55 |  |  |  |  |
| Cc1c(C(=O)NCc2ccc(Cl)c(Cl)c2)nn(-c2ccc(F)cc2F)c1-n1c(C)ccc1C | > 113 | < 5.40 | < 5.30 | 7.21 | 7.46 |  |  |  | < 7.22 |
| Cc1nn(-c2ccc(Cl)cc2)c(-n2cccc2)c1C(=O)NCc1ccc(Cl)c(Cl)c1 |  | < 5.40 |  |  |  |  |  |  |  |
| Cc1c(C(=O)NC2CCCCC2)nn(-c2ccc(F)cc2F)c1-n1cccc1 |  | 7.19 | 7.08 |  |  |  |  |  |  |
| Cc1c(C(=O)NN2CCCCC2)nn(-c2ccc(Cl)c(Cl)c2)c1-n1cccc1 |  | 7.70 | 7.60 |  |  |  |  |  |  |
| Cc1c(C(=O)NC2CCCCC2)nn(-c2ccc(Cl)cc2Cl)c1-n1cccc1 | 1.14 | 7.19 | 7.09 | 7.00 | 7.25 |  |  |  |  |
| Cc1c(C(=O)NN2CCCCC2)nn(-c2c(Cl)cc(Cl)cc2Cl)c1-n1c(C)ccc1C | > 35.8 | < 5.40 | < 5.30 | 6.70 | 6.96 |  |  |  |  |
| Cc1c(C(=O)NN2CCCCC2)nn(-c2ccc(Cl)cc2Cl)c1-n1c(C)ccc1C | 25.8 | 6.01 | 5.91 | 7.17 | 7.42 |  |  |  |  |
| Cc1c(C(=O)NCc2ccc(Cl)c(Cl)c2)nn(-c2ccc(Cl)c(Cl)c2)c1-n1cccc1 |  | 6.82 | 6.72 |  |  |  |  |  |  |
| Cc1c(C(=O)NC2CCCCC2)nn(-c2ccc(Cl)cc2Cl)c1-n1c(C)ccc1C | 2.07 | 7.06 | 6.96 | 7.13 | 7.38 |  |  |  |  |
| O=C(NN1CCCCC1)c1cc(-n2cccc2)n(-c2ccc(Cl)cc2)n1 |  | < 5.40 |  |  |  |  |  |  |  |
| Cc1c(C(=O)NN2CCCCC2)nn(-c2ccc(F)cc2F)c1-n1cccc1 |  | 5.62 | 5.52 |  |  |  |  |  |  |
| N#Cc1c(C(=O)NN2CCCCC2)nn(-c2ccc(Cl)cc2)c1-n1cccc1 | > 1.4 | < 5.40 |  | 5.30 | 5.55 |  |  |  |  |
| Cc1c(C(=O)NN2CCCCC2)nn(-c2ccc(Cl)c(Cl)c2)c1-n1c(C)ccc1C |  | 7.54 | 7.43 |  |  |  |  |  |  |
